Results on 3 molecules are retold here after paper PMC8802302 (Journal of Medicinal Chemistry, 2021).

Bounds are passed on as bounds.

The nature of data set [1]: PAMPA permeability. Type of data set: in vitro ADME. Particulars: PBS pH 7.4, 5 h incubation. Summed up:
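DMSO stocks of test compound were diluted in PBS pH 7.4 and added to the donor side of a precoated PAMPA plate, with PBS pH 7.4 as acceptor, for 5 h. Both compartments were quantified by chemiluminescent nitrogen detection against a calibration curve, with background nitrogen corrected. Effective permeability was calculated from donor and acceptor concentrations, using measured rather than assumed solubility.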
For orientation: PAMPA measures passive passage across an artificial lipid membrane.

The subject of data set [2] is 403 wild-type (WT) human kinases. In words: DiscoverX scanMAX kinome-wide selectivity screen. Type of data set: binding. Particulars: 403 WT human kinases; for no. kinases with PoC < 10: DiscoverX scanMAX, 1 μM; for S10 (1 μM): Percentage of screened kinases with PoC values < 10 at 1 μM.
In data set [3] the target is LRRK2 (Homo sapiens, UniProt Q5S007). The experiment in a line: NanoBRET assay follow-up. The format is cell-based. Particulars: singlicate (n = 1) dose–response. On the technique in general: BRET reads energy transfer from a luciferase to a nearby fluorophore.
Chain of LRRK2 (Q5S007 whole entry): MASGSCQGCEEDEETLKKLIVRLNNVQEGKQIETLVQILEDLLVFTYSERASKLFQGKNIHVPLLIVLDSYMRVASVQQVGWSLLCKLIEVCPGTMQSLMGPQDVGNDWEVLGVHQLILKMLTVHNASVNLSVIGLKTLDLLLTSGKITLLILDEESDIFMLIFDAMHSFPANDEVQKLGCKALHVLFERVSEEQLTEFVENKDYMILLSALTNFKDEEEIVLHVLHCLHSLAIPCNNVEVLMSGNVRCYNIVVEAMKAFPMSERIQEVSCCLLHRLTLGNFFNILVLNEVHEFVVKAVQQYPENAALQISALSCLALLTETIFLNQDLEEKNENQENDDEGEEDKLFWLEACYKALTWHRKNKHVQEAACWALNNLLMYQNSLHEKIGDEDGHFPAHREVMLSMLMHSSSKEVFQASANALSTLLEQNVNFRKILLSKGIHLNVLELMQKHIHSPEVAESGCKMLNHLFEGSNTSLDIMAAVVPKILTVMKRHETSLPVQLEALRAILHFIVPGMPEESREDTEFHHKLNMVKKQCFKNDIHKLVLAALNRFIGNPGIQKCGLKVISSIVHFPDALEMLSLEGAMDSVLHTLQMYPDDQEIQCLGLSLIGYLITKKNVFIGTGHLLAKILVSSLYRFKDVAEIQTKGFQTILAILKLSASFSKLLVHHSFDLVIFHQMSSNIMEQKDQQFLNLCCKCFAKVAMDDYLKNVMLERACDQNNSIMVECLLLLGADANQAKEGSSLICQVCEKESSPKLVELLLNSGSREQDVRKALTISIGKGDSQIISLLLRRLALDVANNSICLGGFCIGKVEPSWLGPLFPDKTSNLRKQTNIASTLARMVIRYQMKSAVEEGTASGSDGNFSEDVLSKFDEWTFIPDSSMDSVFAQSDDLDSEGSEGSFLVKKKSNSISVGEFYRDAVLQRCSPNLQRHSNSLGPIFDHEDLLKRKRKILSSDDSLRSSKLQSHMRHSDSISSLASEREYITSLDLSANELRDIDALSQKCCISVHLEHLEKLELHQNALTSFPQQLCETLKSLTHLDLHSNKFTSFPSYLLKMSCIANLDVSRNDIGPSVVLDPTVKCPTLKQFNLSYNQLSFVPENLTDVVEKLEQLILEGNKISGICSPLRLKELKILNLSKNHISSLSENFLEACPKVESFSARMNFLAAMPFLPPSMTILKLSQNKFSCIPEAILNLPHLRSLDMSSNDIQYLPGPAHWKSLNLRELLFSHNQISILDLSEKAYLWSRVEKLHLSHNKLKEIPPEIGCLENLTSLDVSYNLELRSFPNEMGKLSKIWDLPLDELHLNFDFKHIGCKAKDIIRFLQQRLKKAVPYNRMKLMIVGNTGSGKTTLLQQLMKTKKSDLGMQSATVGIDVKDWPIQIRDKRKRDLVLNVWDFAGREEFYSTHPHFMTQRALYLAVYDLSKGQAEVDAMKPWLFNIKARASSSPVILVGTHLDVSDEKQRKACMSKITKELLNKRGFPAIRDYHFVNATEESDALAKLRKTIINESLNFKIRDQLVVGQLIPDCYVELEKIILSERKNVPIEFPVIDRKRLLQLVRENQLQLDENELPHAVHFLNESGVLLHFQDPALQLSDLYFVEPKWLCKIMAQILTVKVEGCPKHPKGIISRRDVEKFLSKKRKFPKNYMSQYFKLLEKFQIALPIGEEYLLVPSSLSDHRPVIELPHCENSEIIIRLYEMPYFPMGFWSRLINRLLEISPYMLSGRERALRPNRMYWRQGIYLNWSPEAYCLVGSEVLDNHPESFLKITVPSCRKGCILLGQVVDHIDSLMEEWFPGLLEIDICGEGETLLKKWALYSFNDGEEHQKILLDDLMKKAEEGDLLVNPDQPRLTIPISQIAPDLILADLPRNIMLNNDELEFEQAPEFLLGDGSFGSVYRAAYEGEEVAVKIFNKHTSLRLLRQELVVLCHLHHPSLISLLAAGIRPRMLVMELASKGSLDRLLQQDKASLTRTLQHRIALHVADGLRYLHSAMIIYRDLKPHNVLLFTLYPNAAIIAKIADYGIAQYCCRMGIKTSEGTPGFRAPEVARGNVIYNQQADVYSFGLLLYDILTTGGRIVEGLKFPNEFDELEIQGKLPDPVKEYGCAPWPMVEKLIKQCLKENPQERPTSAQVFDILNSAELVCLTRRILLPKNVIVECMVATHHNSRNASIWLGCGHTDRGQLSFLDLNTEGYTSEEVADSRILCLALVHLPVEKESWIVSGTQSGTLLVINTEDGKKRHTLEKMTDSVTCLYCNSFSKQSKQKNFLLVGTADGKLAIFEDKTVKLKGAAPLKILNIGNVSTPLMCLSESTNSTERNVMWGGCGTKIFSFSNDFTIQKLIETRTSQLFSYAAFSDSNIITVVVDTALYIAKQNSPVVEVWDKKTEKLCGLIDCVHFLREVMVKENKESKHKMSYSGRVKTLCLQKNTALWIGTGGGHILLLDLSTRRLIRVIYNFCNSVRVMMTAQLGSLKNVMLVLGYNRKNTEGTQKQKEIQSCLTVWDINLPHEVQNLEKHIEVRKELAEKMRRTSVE
Data set [4] relates to 16-member kinase panel. The experiment in a line: Eurofins custom enzymatic kinase panel, count of kinases inhibited. Type of data set: biochemical. The conditions noted are these: 16-member Eurofins panel, 1 μM. The method, boiled down: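 Radiometric kinase assays were run with ATP at Km. Each test compound was tested at a single concentration of 1 μM, in duplicate, against each panel kinase, with results as percent of control. The count is the number of kinases at ≤ 10 PoC, i.e. inhibited ≥ 90%.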

The target in data set [5] is JAK2 (Homo sapiens, UniProt O60674). The experiment in a line: Eurofins kinase enzymatic radiometric assay. The format is biochemical. Summed up: (§1)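 Radiometric kinase activity assay with ATP at the Km for each kinase. Test compounds were run as 9-point dose–response curves in duplicate to give IC50.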
Chain of JAK2 (O60674 whole entry): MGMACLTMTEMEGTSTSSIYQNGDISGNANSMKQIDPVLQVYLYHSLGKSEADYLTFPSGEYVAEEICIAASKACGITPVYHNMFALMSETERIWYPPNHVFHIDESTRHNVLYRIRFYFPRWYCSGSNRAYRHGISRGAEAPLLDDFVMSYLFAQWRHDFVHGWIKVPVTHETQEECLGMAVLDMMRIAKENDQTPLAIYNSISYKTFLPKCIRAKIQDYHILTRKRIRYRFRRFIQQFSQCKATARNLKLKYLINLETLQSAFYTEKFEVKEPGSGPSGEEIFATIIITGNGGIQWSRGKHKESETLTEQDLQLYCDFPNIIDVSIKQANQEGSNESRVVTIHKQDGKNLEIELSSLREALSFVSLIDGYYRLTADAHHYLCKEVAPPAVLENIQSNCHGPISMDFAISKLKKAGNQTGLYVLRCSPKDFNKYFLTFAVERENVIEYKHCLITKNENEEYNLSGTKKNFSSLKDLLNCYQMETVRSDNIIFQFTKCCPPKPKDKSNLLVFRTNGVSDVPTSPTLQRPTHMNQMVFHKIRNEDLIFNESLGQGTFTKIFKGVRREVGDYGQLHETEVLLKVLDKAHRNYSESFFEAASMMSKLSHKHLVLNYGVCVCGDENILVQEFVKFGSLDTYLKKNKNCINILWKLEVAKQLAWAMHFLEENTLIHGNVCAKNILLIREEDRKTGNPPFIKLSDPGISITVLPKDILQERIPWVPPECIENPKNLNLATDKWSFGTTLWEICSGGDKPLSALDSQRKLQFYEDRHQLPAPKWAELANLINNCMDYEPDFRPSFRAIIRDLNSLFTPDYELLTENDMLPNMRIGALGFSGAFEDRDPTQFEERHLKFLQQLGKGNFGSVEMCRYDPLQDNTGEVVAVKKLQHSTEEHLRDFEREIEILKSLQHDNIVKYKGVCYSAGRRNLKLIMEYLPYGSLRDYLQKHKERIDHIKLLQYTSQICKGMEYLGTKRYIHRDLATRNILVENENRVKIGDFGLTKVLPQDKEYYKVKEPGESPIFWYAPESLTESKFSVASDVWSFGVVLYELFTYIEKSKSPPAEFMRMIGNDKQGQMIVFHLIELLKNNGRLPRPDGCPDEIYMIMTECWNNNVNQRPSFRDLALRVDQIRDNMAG
In data set [6] the target is T1, DRAK1 (DRAK1-NLuc) (Homo sapiens, UniProt Q9UEE5).
T1 sequence (Q9UEE5 1-414): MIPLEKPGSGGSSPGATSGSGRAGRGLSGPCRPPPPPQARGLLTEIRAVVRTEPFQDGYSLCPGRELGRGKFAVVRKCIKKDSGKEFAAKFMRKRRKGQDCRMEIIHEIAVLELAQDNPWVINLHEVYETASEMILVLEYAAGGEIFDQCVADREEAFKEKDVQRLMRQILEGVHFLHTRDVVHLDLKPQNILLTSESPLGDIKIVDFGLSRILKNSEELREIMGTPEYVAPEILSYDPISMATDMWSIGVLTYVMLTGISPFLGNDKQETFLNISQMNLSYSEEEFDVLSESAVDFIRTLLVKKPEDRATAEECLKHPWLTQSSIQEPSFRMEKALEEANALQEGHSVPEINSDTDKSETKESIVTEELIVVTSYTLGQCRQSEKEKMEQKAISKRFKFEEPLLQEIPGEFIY
In words: NanoBRET cellular target engagement assay. The format is cell-based.

Data set [7] deals with T2, ULK2 (Homo sapiens, UniProt Q8IYT8).
T2 sequence (Q8IYT8 1-1036): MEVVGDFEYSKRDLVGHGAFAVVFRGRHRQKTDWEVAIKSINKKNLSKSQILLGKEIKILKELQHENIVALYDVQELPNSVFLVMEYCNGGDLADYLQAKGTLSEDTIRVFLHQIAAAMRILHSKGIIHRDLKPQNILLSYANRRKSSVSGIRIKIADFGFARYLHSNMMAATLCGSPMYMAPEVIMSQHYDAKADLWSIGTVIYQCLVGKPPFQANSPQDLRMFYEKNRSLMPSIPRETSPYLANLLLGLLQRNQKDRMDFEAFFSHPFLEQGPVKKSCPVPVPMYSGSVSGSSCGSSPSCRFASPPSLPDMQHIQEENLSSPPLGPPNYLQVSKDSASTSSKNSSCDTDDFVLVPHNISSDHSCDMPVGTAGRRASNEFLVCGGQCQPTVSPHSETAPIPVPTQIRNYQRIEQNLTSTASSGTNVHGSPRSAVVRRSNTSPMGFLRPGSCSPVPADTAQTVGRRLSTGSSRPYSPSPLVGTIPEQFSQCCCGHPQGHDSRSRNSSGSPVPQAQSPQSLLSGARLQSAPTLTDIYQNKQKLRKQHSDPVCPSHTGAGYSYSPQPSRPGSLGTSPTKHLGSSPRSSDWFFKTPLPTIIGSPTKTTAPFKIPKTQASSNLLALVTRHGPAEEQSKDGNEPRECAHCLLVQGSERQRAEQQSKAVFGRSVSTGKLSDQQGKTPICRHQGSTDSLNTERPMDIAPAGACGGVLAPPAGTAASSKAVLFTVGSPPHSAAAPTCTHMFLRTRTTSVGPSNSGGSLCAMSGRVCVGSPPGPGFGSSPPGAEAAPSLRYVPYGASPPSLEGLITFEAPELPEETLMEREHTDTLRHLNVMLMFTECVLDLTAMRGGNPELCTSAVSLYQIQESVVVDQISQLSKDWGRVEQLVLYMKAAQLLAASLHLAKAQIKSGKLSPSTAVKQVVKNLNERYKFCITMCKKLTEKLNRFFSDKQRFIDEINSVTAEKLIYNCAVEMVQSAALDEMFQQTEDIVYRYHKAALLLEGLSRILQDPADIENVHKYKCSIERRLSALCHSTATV
In words: Eurofins kinase enzymatic radiometric assay. Type of data set: biochemical. Summed up: as §1

The target in data set [8] is T3, DRAK2 (Homo sapiens, UniProt O94768).
T3 sequence (O94768 1-372): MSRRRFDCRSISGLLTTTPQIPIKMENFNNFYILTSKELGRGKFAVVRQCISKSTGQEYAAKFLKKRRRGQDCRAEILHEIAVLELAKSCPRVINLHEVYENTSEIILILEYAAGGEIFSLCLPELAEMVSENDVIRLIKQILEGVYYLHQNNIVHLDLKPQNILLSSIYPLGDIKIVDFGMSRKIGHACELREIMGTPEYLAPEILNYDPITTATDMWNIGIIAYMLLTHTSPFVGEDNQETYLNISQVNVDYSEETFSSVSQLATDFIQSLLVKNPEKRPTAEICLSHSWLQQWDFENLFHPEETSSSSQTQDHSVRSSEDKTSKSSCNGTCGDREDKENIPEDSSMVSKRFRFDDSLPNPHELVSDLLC
In words: Eurofins kinase enzymatic radiometric assay. The format is biochemical. The method, boiled down: as §1

Consider `Cc1nn(CC(F)(F)F)cc1Nc1ncc(C2CC2)c(NCCc2c[nH]cn2)n1` [Compound 3, N^4-(2-(1H-Imidazol-4-yl)ethyl)-5-cyclopropyl-N^2-(3-methyl-1-(2,2,2-trifluoroethyl)-1H-pyrazol-4-yl)pyrimidine-2,4-diamine], for which, in data set [1], the “Pe (permeability coefficient, PAMPA)” value is recorded as “low permeability”. Further, in data set [2], the “no. kinases with PoC < 10” value is given as 2 and the “S10 (1 μM)” value amounted to 0.005. Further, the “LRRK2 NanoBRET IC50” value in data set [3] was “did not have any activity”. Further, the “no. kinases ≤ 10 PoC in enzyme panel” value in data set [4] came out at 0.

Broadly, the IC50 is the concentration that inhibits the measured activity by half. A higher IC50 goes with weaker potency. In data set [5], `O=C(NCCCNc1ccnc(Nc2cccc(NC(=O)N3CCCC3)c2)n1)C1CCC1` [Compound 17, N-(3-((4-((3-(Cyclobutanecarboxamido)propyl)amino)pyrimidin-2-yl)amino)phenyl)pyrrolidine-1-carboxamide] gave an IC50 above 10 µM. Also, in data set [2], the “no. kinases with PoC < 10” value is on record as 3 and the “S10 (1 μM)” value was 0.007. Also, the “fold loss in potency, enzymatic versus NanoBRET, DRAK1” value in data set [6] was below 10 fold. Moreover, the “no. kinases ≤ 10 PoC in enzyme panel” value in data set [4] is 0.

`Cc1nn(CC(F)(F)F)cc1Nc1ncc(C2CC2)c(NCCCNC(=O)C2CCC2)n1` [Compound 4, N-(3-((5-Cyclopropyl-2-((3-methyl-1-(2,2,2-trifluoroethyl)-1H-pyrazol-4-yl)amino)pyrimidin-4-yl)amino)propyl)cyclobutanecarboxamide]: the “no. kinases with PoC < 10” value in data set [2] worked out at 11. The “S10 (1 μM)” value in data set [2] turned out to be 0.027. Besides, the “fold loss in potency, enzymatic versus NanoBRET, DRAK1” value in data set [6] was below 10 fold. In data set [6] (HEK293, 0.5 μM tracer K-9, n = 1 where no error, SEM n = 3), the “DRAK1 NanoBRET IC50” value is given as “submicromolar”. Moreover, the IC50 was determined as 1.74 µM in data set [7] and 0.062 µM in data set [8]. The “no. kinases ≤ 10 PoC in enzyme panel” value in data set [4] was found to be 1.
